# Data as given in ChEMBL document CHEMBL1140053, “Discovery of antimycobacterial spiro-piperidin-4-ones: an atom economic, stereoselective synthesis, and biological intervention” (J Med Chem, 2008).
# Test system: Mycobacterium tuberculosis
# Assay: Antimycobacterial activity against multidrug-resistant Mycobacterium tuberculosis by agar dilution method
# Assay type: functional
# Procedure, shortened: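 Clinical MDR isolate resistant to isoniazid, rifampicin, ethambutol and ofloxacin. Agar dilution in Middlebrook 7H11 agar with OADC, pH 7.40, NCCLS-like method, run in duplicate. MIC is the lowest concentration giving complete inhibition of growth.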
row,Compound,MIC
1,CN1C/C(=C\c2ccc(F)cc2)C(=O)[C@]2(C1)[C@@H](c1ccc(F)cc1)[C@@H]1CCCN1[C@@]21C(=O)Nc2ccccc21 (racemic),2.97 µg/mL
2,COc1ccccc1/C=C1\CN(C)C[C@@]2(C1=O)[C@@H](c1ccccc1OC)CN(C)[C@@]21C(=O)Nc2ccccc21 (racemic),1.49 µg/mL
3,CN1C/C(=C\c2cccc(F)c2)C(=O)[C@]2(C1)[C@@H](c1cccc(F)c1)CN(C)[C@@]21C(=O)Nc2ccccc21 (racemic),1.56 µg/mL
4,CN1C/C(=C\c2cccc3ccccc23)C(=O)[C@]2(C1)[C@@H](c1cccc3ccccc13)[C@@H]1CCCN1[C@@]21C(=O)Nc2ccccc21 (racemic),5.31 µg/mL
5,NNC(=O)c1ccncc1 [ISONIAZID],45.6 µg/mL
6,CN1C/C(=C\c2cccs2)C(=O)[C@]2(C1)[C@@H](c1cccs1)CN(C)[C@@]21C(=O)Nc2ccccc21 (racemic),3.28 µg/mL
7,CN1C/C(=C\c2ccccc2)C(=O)[C@]2(C1)[C@@H](c1ccccc1)[C@H](c1ccccc1)N[C@@]21C(=O)Nc2ccccc21 (racemic),1.49 µg/mL
8,Cc1ccccc1/C=C1\CN(C)C[C@@]2(C1=O)[C@@H](c1ccccc1C)[C@H](c1ccccc1)N[C@@]21C(=O)Nc2ccccc21 (racemic),2.82 µg/mL
9,CN1C/C(=C\c2ccc(Cl)cc2Cl)C(=O)[C@]2(C1)[C@@H](c1ccc(Cl)cc1Cl)[C@H](c1ccccc1)N[C@@]21C(=O)Nc2ccccc21 (racemic),2.35 µg/mL
10,COc1ccc(/C=C2\CN(C)C[C@@]3(C2=O)[C@@H](c2ccc(OC)cc2)[C@H](c2ccccc2)N[C@@]32C(=O)Nc3ccccc32)cc1 (racemic),0.67 µg/mL
11,CN1C/C(=C\c2ccco2)C(=O)[C@]2(C1)[C@@H](c1ccco1)CN(C)[C@@]21C(=O)Nc2ccccc21 (racemic),3.52 µg/mL
12,COc1ccccc1/C=C1\CN(C)C[C@@]2(C1=O)[C@@H](c1ccccc1OC)[C@H](c1ccccc1)N[C@@]21C(=O)Nc2ccccc21 (racemic),2.67 µg/mL
13,COc1ccccc1/C=C1\CN(C)C[C@@]2(C1=O)[C@@H](c1ccccc1OC)[C@@H]1CCCN1[C@@]21C(=O)Nc2ccccc21 (racemic),0.71 µg/mL
14,Cc1ccccc1/C=C1\CN(C)C[C@@]2(C1=O)[C@@H](c1ccccc1C)CN(C)[C@@]21C(=O)Nc2ccccc21 (racemic),0.39 µg/mL
15,CN1C/C(=C\c2cccs2)C(=O)[C@]2(C1)[C@@H](c1cccs1)[C@@H]1CCCN1[C@@]21C(=O)Nc2ccccc21 (racemic),0.38 µg/mL
16,CN1C/C(=C\c2ccc(Cl)cc2Cl)C(=O)[C@]2(C1)[C@@H](c1ccc(Cl)cc1Cl)CN(C)[C@@]21C(=O)Nc2ccccc21 (racemic),2.59 µg/mL
17,CN1C/C(=C\c2ccccc2Cl)C(=O)[C@]2(C1)[C@@H](c1ccccc1Cl)CN(C)[C@@]21C(=O)Nc2ccccc21 (racemic),0.08 µg/mL
18,CN1C/C(=C\c2ccccc2Cl)C(=O)[C@]2(C1)[C@@H](c1ccccc1Cl)[C@@H]1CCCN1[C@@]21C(=O)Nc2ccccc21 (racemic),0.71 µg/mL
19,COc1ccc(/C=C2\CN(C)C[C@@]3(C2=O)[C@@H](c2ccc(OC)cc2)CN(C)[C@@]32C(=O)Nc3ccccc32)cc1 (racemic),0.36 µg/mL
20,CN1C/C(=C\c2ccc(F)cc2)C(=O)[C@]2(C1)[C@@H](c1ccc(F)cc1)[C@H](c1ccccc1)N[C@@]21C(=O)Nc2ccccc21 (racemic),0.16 µg/mL
21,Cc1ccc(/C=C2\CN(C)C[C@@]3(C2=O)[C@@H](c2ccc(C)cc2)[C@H](c2ccccc2)N[C@@]32C(=O)Nc3ccccc32)cc1 (racemic),1.41 µg/mL
22,CN1C/C(=C\c2ccccc2Cl)C(=O)[C@]2(C1)[C@@H](c1ccccc1Cl)[C@H](c1ccccc1)N[C@@]21C(=O)Nc2ccccc21 (racemic),5.27 µg/mL
